Assay results of several laboratories.
CYP1A1: Cytochrome P450 1A1 (CYP1A1, Homo sapiens, UniProt P04798)
BCL2: Apoptosis regulator Bcl-2 (BCL2, Homo sapiens, UniProt P10415)
Enoyl-[acyl-carrier-protein] reductase [NADPH] FabI: Enoyl-[acyl-carrier-protein] reductase [NADPH] FabI (Staphylococcus aureus, UniProt Q6GI75)

| Structure (SMILES) | target | test | conditions | Ki [nM] |
| --- | --- | --- | --- | --- |
| CC(C)=CCc1c(O)cc(O)c2c1O[C@H](c1ccc(O)cc1)CC2=O | CYP1A1 | enzyme activity, inhibitor, fluorescence | 15 min, pH 7.4 | 200 |
| CC[C@H](C)[C@H](NC(=O)[C@H](CCC(=O)O)NC(=O)[C@H](CC(=O)O)NC(=O)CNC(=O)[C@H](CC(C)C)NC(=O)[C@H](CCCNC(=N)N)NC(=O)[C@H](CCC(N)=O)NC(=O)[C@H](CC(C)C)NC(=O)[C@H](CO)NC(=O)[C@H](CCC(N)=O)NC(=O)[C@@H](NC(=O)[C@H](CC(C)C)NC(=O)[C@H](Cc1c[nH]c2ccccc12)NC(=O)[C@@H](NC(=O)[C@H](CCC(=O)O)NC(=O)[C@@H]1CCCN1C(=O)[C@H](CCCNC(=N)N)NC(C)=O)[C@@H](C)CC)[C@@H](C)O)C(=O)N[C@@H](CC(N)=O)C(=O)N[C@@H](C)C(=O)N[C@@H](Cc1ccc(O)cc1)C(=O)N[C@@H](Cc1ccc(O)cc1)C(=O)N[C@@H](C)C(=O)N[C@@H](CCCNC(=N)N)C(N)=O | BCL2 | ligand displacement, FP |  | ~2700 |
| CC[C@H](NC(=O)[C@H](CS(=O)(=O)CC1CC1)N[C@@H](c1ccc(F)cc1)C(F)(F)F)C(=O)C(=O)NC1CC1 | Cathepsin S (Ctss, Mus musculus, UniProt O70370) | enzyme activity, inhibitor |  | 0.04 |
| O=c1cc(-c2ccccc2)oc2c1ccc1ccccc12 | CYP1A1 | enzyme activity, inhibitor, fluorescence | 6 min, pH 7.6 | 43 |
| CCc1cc(O)c(Oc2ccccc2)cc1F | Enoyl-[acyl-carrier-protein] reductase [NADPH] FabI | enzyme activity, inhibitor |  | 0.09 |
| COc1cc(O)c(CC=C(C)C)c(O)c1C(=O)/C=C/c1ccc(O)cc1 | CYP1A1 | enzyme activity, inhibitor, fluorescence | 15 min, pH 7.4 | 110 |
| NCCCC[C@H](NC(=O)[C@@H]1CCCN1C(=O)[C@@H]1CSSC[C@H](N)C(=O)N[C@@H](Cc2ccc(O)cc2)C(=O)N[C@@H](Cc2ccccc2)C(=O)N[C@@H](CCC(N)=O)C(=O)N[C@@H](CC(N)=O)C(=O)N1)C(=O)NCC(N)=O | Vasopressin V1a receptor (AVPR1A, Homo sapiens, UniProt P37288) | ligand displacement, radioligand | cell membranes | 1.8 |
| C#Cc1cccc(-c2cc(=O)c3ccccc3o2)c1 | CYP1A1 | enzyme activity, inhibitor, fluorescence | 6 min, pH 7.6 | 41 |
| CC[C@H](C)[C@H](NC(=O)[C@H](CCCCN)NC(=O)[C@H](CCCNC(=N)N)NC(=O)[C@H](CC(C)C)NC(=O)[C@H](CCC(N)=O)NC(=O)[C@H](C)NC(=O)[C@H](C)NC(=O)[C@H](Cc1ccccc1)NC(=O)[C@H](CCC(=O)O)NC(=O)[C@@H]1CCCN1C(=O)[C@@H]1CCCN1C(=O)[C@H](CC(C)C)NC(=O)[C@H](CCC(=O)O)NC(=O)[C@H](C)NC(C)=O)C(=O)NCC(=O)N[C@@H](CC(=O)O)C(=O)N[C@@H](CCCCN)C(=O)N[C@H](C(=O)N[C@@H](Cc1ccc(O)cc1)C(=O)N[C@@H](CS)C(N)=O)C(C)C | Bcl-2-like protein 2 (BCL2L2, Homo sapiens, UniProt Q92843) | ligand displacement, FP |  | ~14000 |
| CCc1cc(O)c(Oc2ccc(C(N)=O)cc2F)cc1F | Enoyl-[acyl-carrier-protein] reductase [NADPH] FabI | enzyme activity, inhibitor |  | 0.08 |
| CC[C@H](C)[C@H](NC(=O)[C@H](CCC(=O)O)NC(=O)[C@H](CC(=O)O)NC(=O)CNC(=O)[C@H](CC(C)C)NC(=O)[C@H](CCCNC(=N)N)NC(=O)[C@H](CCCNC(=N)N)NC(=O)[C@H](CC(C)C)NC(=O)CNC(=O)[C@H](CCC(N)=O)NC(=O)[C@@H](NC(=O)[C@H](CCSC)NC(=O)[C@H](Cc1c[nH]c2ccccc12)NC(=O)[C@@H](NC(=O)[C@H](CCC(=O)O)NC(=O)[C@@H]1CCCN1C(=O)[C@H](CCCNC(=N)N)NC(C)=O)[C@@H](C)CC)[C@@H](C)O)C(=O)N[C@@H](CC(N)=O)C(=O)N[C@@H](C)C(=O)N[C@@H](Cc1ccc(O)cc1)C(=O)N[C@@H](Cc1ccc(O)cc1)C(=O)N[C@@H](C)C(=O)N[C@@H](CCCNC(=N)N)C(N)=O | BCL2 | ligand displacement, FP |  | ~2900 |
| O=C(O)CCC(NC(=O)NC(CCCCNC(=O)CCCCCCC(=O)NC(CCCCNC(=O)CN1CCN(CC(=O)O)CCN(CC(=O)O)CCN(CC(=O)O)CC1)C(=O)OCc1ccccc1)C(=O)O)C(=O)O (stereo not drawn) | Glutamate carboxypeptidase 2 (FOLH1, Homo sapiens, UniProt Q04609) | enzyme activity, inhibitor, fluorescence |  | 2.9 |
